ChEMBL document CHEMBL1125159, “Synthesis and antihyperglycemic activity of novel 5-(naphthalenylsulfonyl)-2,4-thiazolidinediones” (J Med Chem, 1990)
Calls of active or inactive are those of the source. No cut-off for these calls is given here.

Tests used:
Mus musculus [1] = species on record: Mus musculus; test: Decrease in blood glucose in mice compared to vehicle controls.; assay type: functional, organism-based
In short: (§1)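 Male genetically diabetic db/db mice (C57BL/KsJ, 3–7 months old), 4–6 per group. Compound 100 mg/kg given by oral gavage once daily for 4 days in 2% Tween 80/saline. Mice fasted 18 h before the final dose. Insulin 0.5 unit/kg sc given 2 h after drug. Tail-tip blood taken 2 h later from unanesthetized mice. Plasma glucose reported as percent change versus vehicle group, mean ± SE.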

Mus musculus [2] = species on record: Mus musculus; test: Percent decrease in blood glucose relative to vehicle-treated group with use of four to six mice; assay type: functional; in short: as §1
Mus musculus [3] = test: Plasma glucose level in diabetic db/db mice at a dose of 100 mg/kg per day for four days administered orally after fed state
Rattus norvegicus [4] = test: Plasma glucose level in 24 hr fasted Sprauge-Dawley rats at a dose of 200 mg/kg per day in four divided doses which were administered intraperitoneally; assay type: functional, organism-based
In short: (§2)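 24 h-fasted Sprague-Dawley rats were dosed ip at 200 mg/kg per day in four divided doses. They were then anesthetized with halothane and blood was drawn from the iliac artery for blood lactate and plasma glucose. N = 8 rats per group, compared with vehicle (p < 0.05).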

Mus musculus [5] = test: Plasma glucose level in diabetic db/db mice at a dose of 100 mg/kg per day for four days administered orally after 18-h fasted state
Rattus norvegicus [6] = test: Blood lactate level in 24 hr fasted Sprauge-Dawley rats at a dose of 200 mg/kg per day in four divided doses which were administered intraperitoneally; assay type: functional; conditions: route intraperitoneal; in short: as §2
[7] = Ionization constant for the compound; assay type: physicochemical
Rattus norvegicus [8] = test: Evaluated for the plasma glucose level in 24 hr fasted Sprauge-Dawley rats at a dose of 200 mg/kg/day in four divided doses administered intraperitoneally; assay type: functional, organism-based; in short: as §2
Rattus norvegicus [9] = test: Evaluated for the blood lactate level in 24 hr fasted Sprague-Dawley rats at a dose of 200 mg/kg/day in four divided doses administered intraperitoneally; assay type: functional; conditions: route intraperitoneal; in short: as §2
Rattus norvegicus [10] = test: Blood lactate level in 24 hr fasted Sprauge-Dawley rats at a dose of 200 mg/kg per day in four divided doses which were administered intraperitoneally,; assay type: functional; conditions: route intraperitoneal; in short: as §2

Question: Which Decrease (Mus musculus [1]) does the source give for O=C1NC(=O)C(Sc2ccc3cc(O)c(O)cc3c2)S1 (stereo unspecified) here?
Answer: inactive

Question: For O=C1NC(=O)C(S(=O)(=O)c2ccc3ccccc3c2Br)S1 (stereo unspecified), which Decrease (Mus musculus [1]) is on record?
Answer: inactive

Question: With CCOC(=O)Oc1ccc2cc(S(=O)(=O)C3SC(=O)NC3=O)ccc2c1 (stereo unspecified) as the compound, how does the Decrease (Mus musculus [1]) read?
Answer: inactive

Question: Which Decrease (Mus musculus [1]) does the source give for O=C1NC(=O)C([S+]([O-])c2ccc3ccccc3c2)S1 (stereo unspecified) here?
Answer: inactive

Question: Which Decrease (Mus musculus [1]) does the source give for O=C1NC(=O)C(Oc2ccc3ccccc3c2)S1 (stereo unspecified) here?
Answer: inactive

Question: For O=C1NC(=O)C(S(=O)(=O)c2ccc3cc(OCc4ccccc4)ccc3c2)S1 (stereo unspecified), which Decrease (Mus musculus [1]) is on record?
Answer: inactive

Question: For CCOC(=O)Oc1ccc2cc(SC3SC(=O)NC3=O)ccc2c1 (stereo unspecified), which Decrease (Mus musculus [1]) is on record?
Answer: inactive

Question: Which Decrease (Mus musculus [2]) does the source give for O=C1NC(=O)C(S(=O)(=O)c2cccc3ccccc23)S1 (stereo unspecified) here?
Answer: -34%

Question: For CC1(COc2ccc(CC3SC(=O)NC3=O)cc2)CCCCC1 (stereo unspecified) [CIGLITAZONE], which Plasma glucose level (Mus musculus [3]) is on record?
Answer: 313 mg/dL

Question: And the Plasma glucose level (Rattus norvegicus [4])?
Answer: 83 mg/dL

Question: And the Plasma glucose level (Mus musculus [5])?
Answer: 285 mg/dL

Question: And the Blood lactate (Rattus norvegicus [6])?
Answer: 8 mg/dL

Question: And the Decrease (Mus musculus [2])?
Answer: -35%

Question: And the pKa [7]?
Answer: 6.82

Question: For CN1C(=O)SC(S(=O)(=O)c2cccc3c(Br)cccc23)C1=O (stereo unspecified), which Decrease (Mus musculus [1]) is on record?
Answer: inactive

Question: Which Decrease (Mus musculus [2]) does the source give for COc1ccc2cc(SC3SC(=O)NC3=O)ccc2c1C(F)(F)F (stereo unspecified) here?
Answer: -32%

Question: Which Decrease (Mus musculus [1]) does the source give for CN1C(=O)SC(C)(S(=O)(=O)c2cccc3c(Br)cccc23)C1=O (stereo unspecified) here?
Answer: inactive

Question: Which Decrease (Mus musculus [1]) does the source give for O=C1NC(=O)C(S(=O)(=O)c2ccc(F)cc2)S1 (stereo unspecified) here?
Answer: inactive

Question: For CCCCCCCCS(=O)(=O)C1SC(=O)NC1=O (stereo unspecified), which Decrease (Mus musculus [1]) is on record?
Answer: inactive

Question: For O=C1NC(=O)C(Sc2ccc3ccccc3c2)S1 (stereo unspecified), which Decrease (Mus musculus [2]) is on record?
Answer: -29%

Question: What about the pKa [7] of the same compound?
Answer: 5.58

Question: Which Decrease (Mus musculus [2]) does the source give for O=C1NC(=O)C(Cc2ccc3ccccc3c2)S1 (stereo unspecified) here?
Answer: -38%

Question: What about the pKa [7] of the same compound?
Answer: 6.83

Question: Which Decrease (Mus musculus [1]) does the source give for CC1(S(=O)(=O)c2cccc3ccccc23)SC(=O)NC1=O (stereo unspecified) here?
Answer: inactive

Question: For O=C1NC(=O)C(S(=O)(=O)c2cccc3c(Br)cccc23)S1 (stereo unspecified), which Decrease (Mus musculus [2]) is on record?
Answer: -29%

Question: With COc1ccc2c(S(=O)(=O)C3SC(=O)NC3=O)cccc2c1C(F)(F)F (stereo unspecified) as the compound, how does the Decrease (Mus musculus [2]) read?
Answer: -40%

Question: For N=C(N)NC(=N)NCCc1ccccc1 [PHENFORMIN], which Plasma glucose level (Rattus norvegicus [8]) is on record?
Answer: 85 mg/dL

Question: What about the Blood lactate (Rattus norvegicus [9]) of the same compound?
Answer: 12.2 mg/dL

Question: Which Decrease (Mus musculus [1]) does the source give for COc1ccc2cc(S(=O)(=O)C3SC(=O)NC3=O)ccc2c1C(F)(F)F (stereo unspecified) here?
Answer: inactive

Question: Which results are given for O=C1NC(=O)C(S(=O)(=O)c2ccc3ccccc3c2)S1 (stereo unspecified)?
Answer: Blood lactate (Rattus norvegicus [10]): 7.2 mg/dL; Plasma glucose level (Mus musculus [3]): 352 mg/dL; Plasma glucose level (Rattus norvegicus [4]): 77 mg/dL; Plasma glucose level (Mus musculus [5]): 243 mg/dL; Decrease (Mus musculus [2]): -63%; pKa [7]: 3.95

Question: Which Decrease (Mus musculus [1]) does the source give for O=C1NC(=O)C(S(=O)(=O)Cc2ccc3ccccc3c2)S1 (stereo unspecified) here?
Answer: inactive

Question: With COc1ccc2cc(S(=O)(=O)C3SC(=O)NC3=O)ccc2c1Br (stereo unspecified) as the compound, how does the Decrease (Mus musculus [1]) read?
Answer: inactive

Question: Which Decrease (Mus musculus [1]) does the source give for CCCCCCCCSC1SC(=O)NC1=O (stereo unspecified) here?
Answer: inactive

Question: With CCOC(=O)Oc1cc2ccc(SC3SC(=O)NC3=O)cc2cc1OC(=O)OCC (stereo unspecified) as the compound, how does the Decrease (Mus musculus [2]) read?
Answer: -22%

Question: With O=C1NC(=O)C(Sc2ccc3ccccc3c2Br)S1 (stereo unspecified) as the compound, how does the Decrease (Mus musculus [1]) read?
Answer: inactive

Question: For O=C1NC(=O)C(S(=O)(=O)c2ccc(Br)cc2)S1 (stereo unspecified), which Decrease (Mus musculus [1]) is on record?
Answer: inactive

Question: With O=C1NC(=O)C(CSc2ccc3ccccc3c2)S1 (stereo unspecified) as the compound, how does the Decrease (Mus musculus [1]) read?
Answer: inactive

Question: Which Decrease (Mus musculus [1]) does the source give for CCOC(=O)Oc1cc2ccc(S(=O)(=O)C3SC(=O)NC3=O)cc2cc1OC(=O)OCC (stereo unspecified) here?
Answer: inactive

Question: For CC1(COc2ccc(S(=O)(=O)C3SC(=O)NC3=O)cc2)CCCCC1 (stereo unspecified), which Decrease (Mus musculus [1]) is on record?
Answer: inactive

Question: For COc1cccc2cccc(S(=O)(=O)C3SC(=O)NC3=O)c12 (stereo unspecified), which Decrease (Mus musculus [1]) is on record?
Answer: inactive

Question: For O=C1NC(=O)C(Sc2ccc3cc(O)ccc3c2)S1 (stereo unspecified), which Decrease (Mus musculus [2]) is on record?
Answer: -19%
